Test results published in ChEMBL document CHEMBL1138051, “Photodynamic therapy agent with a built-in apoptosis sensor for evaluating its own therapeutic outcome in situ” (2006).

Columns and labels:
Format in all cases: functional
[1] = tested on: HepG2; assay: Viability of human HepG2 cells in presence of 5 J/cm2 light at 30 uM relative to control by MTT assay; settings: HepG2, light or radiation study, read-out: Survival
In short: (§1)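 HepG2 cells were plated 50000/well, grown overnight, then loaded 20 h with drug in DMEM/0.8% BSA. After rinsing into complete DMEM they were irradiated with a 670 nm laser at 20 mW/cm2 fluence rate. They were then incubated 24 h at 37 °C, given MTT 0.5 mg/mL for 2 h, solubilised in acidified 2-propanol, and A570 was read. Viability is versus untreated cells (100%), 3 wells/condition, 3-8 experiments, mean ± standard error.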

[2] = tested on: HepG2; assay: Viability of human HepG2 cells in presence of 7.5 J/cm2 light at 15 uM relative to control by MTT assay; settings: HepG2, light or radiation study, read-out: Survival; in short: as §1
[3] = tested on: HepG2; assay: Viability of human HepG2 cells in presence of 7.5 J/cm2 light at 1 uM relative to control by MTT assay; settings: HepG2, light or radiation study, read-out: Survival; in short: as §1
[4] = tested on: HepG2; assay: Viability of human HepG2 cells in presence of 1 J/cm2 light at 15 uM relative to control by MTT assay; settings: HepG2, light or radiation study, read-out: Survival; in short: as §1
[5] = tested on: HepG2; assay: Viability of human HepG2 cells in presence of 1 J/cm2 light at 30 uM relative to control by MTT assay; settings: HepG2, light or radiation study, read-out: Survival; in short: as §1
[6] = tested on: HepG2; assay: Viability of human HepG2 cells in presence of 1 J/cm2 light at 1 uM relative to control by MTT assay; settings: HepG2, light or radiation study, read-out: Survival; in short: as §1
[7] = tested on: HepG2; assay: Viability of human HepG2 cells at 30 uM relative to control by MTT assay; settings: read-out: Survival
In short: (§2)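 HepG2 cells seeded 50000/well in complete DMEM and grown overnight at 37 °C. They were then exposed for 20 h to drug in DMEM with 0.8% BSA and rinsed. Cells were kept in dark with no illumination, then incubated 24 h at 37 °C. MTT 0.5 mg/mL was given for 2 h and solubilised in 70% 2-propanol/0.1 M HCl, with A570 read. Viability is relative to untreated cells (100%), 3 wells/condition, 3-8 experiments, mean ± standard error.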

[8] = tested on: HepG2; assay: Viability of human HepG2 cells at 5 uM relative to control by MTT assay; settings: read-out: Survival; in short: as §2
[9] = tested on: HepG2; assay: Viability of human HepG2 cells in presence of 7.5 J/cm2 light at 5 uM relative to control by MTT assay; settings: HepG2, light or radiation study, read-out: Survival; in short: as §1
[10] = tested on: HepG2; assay: Viability of human HepG2 cells in presence of 1 J/cm2 light at 5 uM relative to control by MTT assay; settings: HepG2, light or radiation study, read-out: Survival; in short: as §1
[11] = tested on: HepG2; assay: Viability of human HepG2 cells at 15 uM relative to control by MTT assay; settings: read-out: Survival; in short: as §2
[12] = tested on: HepG2; assay: Viability of human HepG2 cells in presence of 7.5 J/cm2 light at 30 uM relative to control by MTT assay; settings: HepG2, light or radiation study, read-out: Survival; in short: as §1
[13] = tested on: HepG2; assay: Viability of human HepG2 cells at 1 uM relative to control by MTT assay; settings: read-out: Survival; in short: as §2
[14] = tested on: HepG2; assay: Viability of human HepG2 cells in presence of 5 J/cm2 light at 5 uM relative to control by MTT assay; settings: HepG2, light or radiation study, read-out: Survival; in short: as §1
[15] = tested on: HepG2; assay: Viability of human HepG2 cells in presence of 5 J/cm2 light at 1 uM relative to control by MTT assay; settings: HepG2, light or radiation study, read-out: Survival; in short: as §1
[16] = tested on: HepG2; assay: Viability of human HepG2 cells in presence of 5 J/cm2 light at 15 uM relative to control by MTT assay; settings: HepG2, light or radiation study, read-out: Survival; in short: as §1

Question: Which results are given for `C=Cc1c(C)c2cc3[nH]c(c4c5nc(cc6nc(cc1[nH]2)C(C)=C6CC)C(C)=C5C(=O)C4)[C@@](C)(CCC(=O)NCC(=O)N[C@@H](CC(=O)O)C(=O)N[C@@H](CCC(=O)O)C(=O)N[C@H](C(=O)N[C@@H](CC(=O)O)C(=O)NCC(=O)N[C@@H](CO)C(=O)NCC(=O)N[C@@H](CCCCNC(=O)CCCN(C)c1ccc(/N=N/c2ccc4nc5ccc(N(CC)CC)cc5[n+](-c5ccccc5)c4c2)cc1)C(=O)O)C(C)C)C3(C)C`?
Answer: viability at 30 µM [1]: 7%; viability at 15 µM [2]: 5%; viability at 1 µM [3]: 6%; viability at 15 µM [4]: 56%; viability at 30 µM [5]: 41%; viability at 1 µM [6]: 90%; viability at 30 µM [7]: 117%; viability at 5 µM [8]: 105%; viability at 5 µM [9]: 4%; viability at 5 µM [10]: 86%; viability at 15 µM [11]: 108%; viability at 30 µM [12]: 4%; viability at 1 µM [13]: 106%; viability at 5 µM [14]: 20%; viability at 1 µM [15]: 58%; viability at 15 µM [16]: 11%
